Values after ≈ are worked out from the molar mass of the structure shown.

Experiment [1] has as its system Escherichia coli. Nature of the experiment: Antimicrobial activity against tolC deficient Escherichia coli by after 2 hrs. The format is functional. The essentials: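 ΔtolC E. coli grown in 200 μl LB at 37°C for 2 h across a range of antibiotic concentrations, read by A600. MIC is the lowest concentration giving 95% growth inhibition relative to an untreated culture.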

Experiment [2] has as its system Escherichia coli. Nature of the experiment: Inhibition of protein synthesis in Escherichia coli assessed as green fluorescent protein synthesis by coupled transcription-translation assay. Type of experiment: functional, organism-based. In short, it runs like this:
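E. coli lysate coupled transcription-translation with a GFP template, run with and without antibiotic at increasing concentrations. GFP measured by fluorescence scanning and native PAGE. Triplicates, expressed as percent of fluorescence without antibiotic.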

Experiment [3] relates to Streptomyces hygroscopicus. Nature of the experiment: Activity at Streptomyces hygroscopicus recombinant N-terminal His-tagged Hyg26 reductase expressed in Escherichia coli BL21 (DE3). The essentials:
(§1)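 His-tagged Hyg26, expressed in E. coli BL21-CodonPlus(DE3) and purified on Ni-NTA. Reductase kinetics: 800 ng enzyme, 50 mM phosphate pH 6 with 2 mM TCEP, 37°C, 15 min. NADH fixed at 60 mM with antibiotic 2–60 mM; for NADH, HA fixed at 20 mM with NADH 0.25–10 mM. DHHA-type product quantified by reverse-phase HPLC peak area. Duplicates averaged and fitted for kinetic parameters.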

Experiment [4] relates to Streptomyces hygroscopicus. Nature of the experiment: Ratio of Kcat to Km for Streptomyces hygroscopicus recombinant N-terminal His-tagged Hyg26 reductase expressed in Escherichia coli BL21 (DE3). The essentials:
as §1

Experiment [5] has as its system Streptomyces lividans. The experiment in a line: Antimicrobial activity against Streptomyces lividans by after 48 hrs by agar plate dilution method. The format is functional. The essentials: (§2)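 Spores plated on yeast extract malt extract agar containing a series of HA concentrations, incubated 48 h at 30°C, then scored for growth. MIC taken as the lowest HA concentration preventing visible growth of at least 95% of CFU.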

In experiment [6] the test system is Streptomyces hygroscopicus. The experiment in a line: Antimicrobial activity against hyg20 deficient Streptomyces hygroscopicus SCH30 by after 48 hrs by agar plate dilution method. Type of experiment: functional. Conditions: SCH30, 48 h. In short, it runs like this: as §2
For experiment [7], the system named is Streptomyces hygroscopicus. Nature of the experiment: Antimicrobial activity against hyg19 deficient Streptomyces hygroscopicus SCH30 by after 48 hrs by agar plate dilution method. Type of experiment: functional. Conditions: SCH30, 48 h. The essentials: as §2
Experiment [8] relates to Streptomyces hygroscopicus. Nature of the experiment: Antimicrobial activity against hyg28 deficient Streptomyces hygroscopicus SCH30 by after 48 hrs by agar plate dilution method. Type of experiment: functional. The note with it: SCH30, 48 h. The essentials: as §2
Experiment [9] relates to Streptomyces hygroscopicus. The experiment in a line: Antimicrobial activity against hyg19-hyg20-hyg21 deficient Streptomyces hygroscopicus SCH30 by after 48 hrs by agar plate dilution method. Type of experiment: functional. Conditions: SCH30, 48 h. In short, it runs like this:
as §2

For experiment [10], the system named is Streptomyces hygroscopicus. The experiment in a line: Antimicrobial activity against wild type Streptomyces hygroscopicus by after 48 hrs by agar plate dilution method. Type of experiment: functional. In short, it runs like this: as §2

In experiment [1], `CC(=O)[C@H]1O[C@@H](Oc2ccc(/C=C(\C)C(=O)N[C@@H]3[C@H](O)[C@@H](O)[C@@H](O)[C@@H](O)[C@@H]3O)cc2O)[C@@H](O)[C@@H]1O` [DESMETHYLENEHYGROMYCIN A] showed an MIC of 150 µg/mL (≈ 300 µM). In [2], the IC50 was found to be 320 nM and the IC90 is 1000 nM. In addition, in experiment [3], the Km came to 63.6 mM and the kcat came out at 31.7 s⁻¹. Moreover, the kcat/Km in [4] is 0.9 ×10³ /M/s.
Regarding `C/C(=C\c1ccc(O[C@@H]2O[C@H](C(C)O)[C@@H](O)[C@@H]2O)c(O)c1)C(=O)N[C@@H]1[C@H](O)[C@@H](O)[C@@H](O)[C@@H](O)[C@@H]1O` (stereo partly drawn), in experiment [1], 150 µg/mL (≈ 299 µM) was the least that counted as inhibitory (MIC). Moreover, in [2], the IC50 was 2700 nM and the IC90 turned out to be 14100 nM.
As for `CC(=O)[C@H]1O[C@@H](Oc2ccc(/C=C(\C)C(=O)N[C@@H]3[C@H](O)[C@@H](O)[C@H]4OCO[C@H]4[C@@H]3O)cc2O)[C@@H](O)[C@@H]1O` [HYGROMYCIN A], the MIC stood at 20 µg/mL (≈ 39.1 µM) in experiment [5]; 300 µg/mL (≈ 587 µM) in experiment [6]; 400 µg/mL (≈ 782 µM) in [7]; 10 µg/mL (≈ 19.6 µM) in [1]; 300 µg/mL (≈ 587 µM) in experiment [8]; 75 µg/mL (≈ 147 µM) in experiment [9]. This compound yielded an MIC in [10] of 400 µg/mL (≈ 782 µM). Further, the IC50 in [2] amounted to 180 nM. The IC90 in experiment [2] was 250 nM. For the same compound, the Km in experiment [3] was determined as 5.8 mM. Besides, the kcat in [3] was 5.1 s⁻¹. Besides, the kcat/Km in [4] is 1 ×10³ /M/s.
For `CO[C@@H]1[C@H](O)[C@@H](O)[C@@H](NC(=O)/C(C)=C/c2ccc(O[C@@H]3O[C@H](C(C)O)[C@@H](O)[C@@H]3O)c(O)c2)[C@@H](O)[C@@H]1O` (stereo partly drawn) [5'-DIHYDROMETHOXYHYGROMYCIN A], the lowest concentration to inhibit growth in experiment [1] (MIC) was 150 µg/mL (≈ 291 µM). Besides, in experiment [2], the IC50 was determined as 7400 nM and the IC90 was 50000 nM.
Regarding `CO[C@@H]1[C@H](O)[C@@H](O)[C@@H](NC(=O)/C(C)=C/c2ccc(O[C@@H]3O[C@H](C(C)=O)[C@@H](O)[C@@H]3O)c(O)c2)[C@@H](O)[C@@H]1O` [METHOXYHYGROMYCIN A], the lowest concentration to inhibit growth in [1] (MIC) was 150 µg/mL (≈ 292 µM). Besides, in experiment [2], the IC50 came to 500 nM and the IC90 is 2000 nM. In experiment [3], the Km is 19.8 mM and the catalytic constant (kcat) was found to be 15.5 s⁻¹. The kcat/Km in [4] was found to be 0.9 ×10³ /M/s.
`C/C(=C\c1ccc(O[C@@H]2O[C@H](C(C)O)[C@@H](O)[C@@H]2O)c(O)c1)C(=O)N[C@@H]1[C@H](O)[C@@H](O)[C@H]2OCO[C@H]2[C@@H]1O` (stereo partly drawn) gave an MIC in experiment [1] of 20 µg/mL (≈ 38.9 µM). In addition, in experiment [2], the IC50 came to 300 nM and the IC90 is 1500 nM.

The values above are taken from ChEMBL document CHEMBL1649279, “The final step of hygromycin A biosynthesis, oxidation of C-5''-dihydrohygromycin A, is linked to a putative proton gradient-dependent efflux” (Antimicrob Agents Chemother, 2009).
